Drawing on ChEMBL document CHEMBL1129341, “New neplanocin analogues. 6. Synthesis and potent antiviral activity of 6'-homoneplanocin A1” (J Med Chem, 1996), this text covers CC50 and IC50 for 6 compounds.

In brackets after ≈: the same amount, converted by molar mass.

Test [1] concerns E6SM. The test can be described thus: Cytotoxic activity against HSV-1(KOS) virus in E6SM Cells. As to conditions: Homo sapiens. The class given is functional. In a few lines: (§1)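 Antiviral screen in cell culture (HeLa, HEL, E6SM or Vero, per line). IC50 is the concentration that reduces virus-induced cytopathogenicity by 50%.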
In test [2] the test system is E6SM. The test can be described thus: Cytotoxic activity against HSV-2 (G) virus in E6SM Cells. The class given is functional. The settings on record: Homo sapiens.
The test system of test [3] is E6SM. The test can be described thus: Cytotoxic activity against TK-HSV-1 (B2006) virus in E6SM Cells. The test is classed as functional. The settings on record: Homo sapiens.
Test [4] relates to E6SM. The test can be described thus: Cytotoxic activity against VSV virus in E6SM Cells. The class given is functional. As to conditions: Homo sapiens. The essentials:
as §1

Test [5] concerns E6SM. The test can be described thus: Cytotoxic activity against vaccinia virus in E6SM Cells. As to conditions: Homo sapiens. The class given is functional. In a few lines: as §1
The subject of test [6] is HEL. The test can be described thus: Cytotoxic activity against HCMV (AD-169) virus in HEL Cells. The class given is functional. As to conditions: Homo sapiens.
Test [7] has as its system HEL. The test can be described thus: Cytotoxic activity against HCMV(Davis) virus in HEL Cells. As to conditions: Homo sapiens. The class given is functional.
In test [8] the test system is HEL. The test can be described thus: Cytotoxic activity against TK-VZV (YS/R) virus in HEL Cells. The test is classed as functional. The settings on record: Homo sapiens.
Test [9] concerns HEL. The test can be described thus: Cytotoxic activity against VZV (OKA) virus in HEL Cells. The test is classed as functional. As to conditions: Homo sapiens. In a few lines:
as §1

Test [10] deals with HEL. The test can be described thus: Cytotoxic activity against VZV (YS) virus in HEL Cells. The class given is functional. As to conditions: Homo sapiens.
In test [11] the test system is HEL. The test can be described thus: Cytotoxic activity against cell growth in HEL Cells. The class given is functional. The settings on record: Homo sapiens. The essentials:
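HEL cell cultures. CC50 is the concentration that reduces cell growth by 50%.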

The subject of test [12] is HeLa. Put plainly: Cytotoxic activity against Coxsackie B4 virus in HeLa Cells. The test is classed as functional. The settings on record: Homo sapiens.
The subject of test [13] is HeLa. The test can be described thus: Cytotoxic activity against Polio-1 virus in HeLa Cells. As to conditions: Homo sapiens. The class given is functional. In a few lines: as §1
For test [14], the system named is HeLa. Put plainly: Cytotoxic activity against VZV virus in HeLa Cells. The test is classed as functional. As to conditions: Homo sapiens.
The subject of test [15] is HeLa. The test can be described thus: Cytotoxic activity against cell morphology in HeLa Cells. The test is classed as functional. As to conditions: Homo sapiens. In a few lines: (§2)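 Host cells under the conditions of the antiviral assays (E6SM, HeLa or Vero, per line). Cytotoxic concentration is the one causing microscopic alteration of normal cell morphology in about 50% of cells.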

Test [16] deals with Vero. The test can be described thus: Inhibitory activity against virus plaque formation (PV-3) in Vero cells. The test is classed as functional, cell-based. As to conditions: Chlorocebus sabaeus. The essentials: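 Poliovirus type 3 in Vero cells. IC50 is the concentration that reduces virus plaque formation by 50%.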
Test [17] relates to Vero. Put plainly: Inhibitory activity against virus-induced cytopathogenicity (VSV)in Vero cells. The test is classed as functional, cell-based. As to conditions: Chlorocebus sabaeus. The essentials: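 Vesicular stomatitis virus in Vero cells. IC50 is the concentration that reduces virus-induced cytopathogenicity by 50%.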
The test system of test [18] is Vero. Put plainly: Cytotoxic activity against Reo-1 virus in Vero Cells. As to conditions: Chlorocebus sabaeus. The class given is functional.
The subject of test [19] is Vero. The test can be described thus: Cytotoxic activity against forest virus in Vero Cells. The test is classed as functional. As to conditions: Chlorocebus sabaeus. The essentials:
as §1

Test [20] concerns Vero. The test can be described thus: Cytotoxic activity against Sindbis virus in Vero Cells. The class given is functional. As to conditions: Chlorocebus sabaeus.
In test [21] the test system is Vero. Put plainly: Cytotoxic activity against Tacaribe virus in Vero Cells. The class given is functional. The settings on record: Chlorocebus sabaeus. The essentials: as §1
The subject of test [22] is Vero. The test can be described thus: Cytotoxic activity towards viable cells in Vero cells. The class given is functional. As to conditions: Chlorocebus sabaeus. The essentials:
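Vero cells. CC50 is the concentration that reduces the number of viable cells by 50%.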

For test [23], the system named is Vero. Put plainly: Cytotoxic activity against Junin virus in Vero Cells. As to conditions: Chlorocebus sabaeus. The class given is functional. In a few lines: as §1
The subject of test [24] is Vero. The test can be described thus: Cytotoxic activity against PV-3 virus in Vero Cells. The test is classed as functional. As to conditions: Chlorocebus sabaeus.
The subject of test [25] is E6SM. The test can be described thus: Cytotoxic activity against cell morphology in E6SM Cells. The class given is functional. The settings on record: Homo sapiens. The essentials: as §2
For test [26], the system named is HEL. The test can be described thus: Cytotoxic activity against TK-VZV (07/1) virus in HEL Cells. The test is classed as functional. The settings on record: Homo sapiens.
For test [27], the system named is Vero. The test can be described thus: Cytotoxic activity against cell morphology in Vero Cells. The test is classed as functional. As to conditions: Chlorocebus sabaeus. The essentials:
as §2

Test [28] in a line: Inhibitory activity against S-adenosyl-L-homocysteine hydrolase from rabbit erythrocytes.

Broadly, the CC50 is the concentration that lowers cell viability or growth by half. As a reminder, the IC50 is the midpoint of a concentration-inhibition curve. In the case of `Nc1ncnc2c1ncn2[C@@H]1C=C(CO)[C@@H](O)[C@H]1O` [NEOPLANOCIN A], the CC50 was more than 70 mg/L in test [1]; more than 70 mg/L in test [2]; 40 mg/L (≈ 152 µM) in [3]; 7 mg/L (≈ 26.6 µM) in [4]; 0.7 mg/L (≈ 2.66 µM) in test [5]; 0.3 mg/L (≈ 1.14 µM) in test [6]. Besides, the CC50 in test [7] was 0.4 mg/L (≈ 1.52 µM); in test [8] it was 7 mg/L (≈ 26.6 µM); in test [9], 15 mg/L (≈ 57 µM); in test [10], 9 mg/L (≈ 34.2 µM); in test [11], more than 20 mg/L; in test [12], more than 40 mg/L. For the same compound, the CC50 is more than 40 mg/L in [13]; 2 mg/L (≈ 7.6 µM) in [14]; more than 40 mg/L in test [15]; 4 mg/L (≈ 15.2 µM) in test [18]; more than 10 mg/L in test [19]; more than 10 mg/L in [20]. For the same compound, the CC50 in [21] was 2 mg/L (≈ 7.6 µM); in test [22], 152 mg/L (≈ 577 µM); in test [23] it was 0.5 mg/L (≈ 1.9 µM); in test [24], 2 mg/L (≈ 7.6 µM); in test [25] it was 70 mg/L (≈ 266 µM); in test [26], 10 mg/L (≈ 38 µM). In addition, the CC50 in test [27] is more than 10 mg/L. In addition, the IC50 stood at 0.74 mg/L (≈ 2.81 µM) in [16], 1 mg/L (≈ 3.8 µM) in [17] and 0.004 mg/L (≈ 0.0152 µM) in [28].
Consider `Nc1nccc2c1ncn2[C@@H]1C=C(CCO)[C@@H](O)[C@H]1O`, for which the IC50 in test [16] was more than 25 mg/L; in test [17] it was 3.9 mg/L (≈ 14.1 µM). The same compound returned a CC50 in test [22] of more than 500 mg/L.
For `Nc1nc(O)c2ncn([C@@H]3C=C(CCO)[C@@H](O)[C@H]3O)c2n1`, in that order: more than 25 mg/L, more than 500 mg/L and more than 500 mg/L.
Turning to `Nc1ccn([C@@H]2C=C(CCO)[C@@H](O)[C@H]2O)c(=O)n1`, the IC50 in test [16] was more than 25 mg/L; in test [17], more than 500 mg/L. The compound further displayed a CC50 in test [22] of more than 500 mg/L.
On to `Cc1cn([C@@H]2C=C(CCO)[C@@H](O)[C@H]2O)c(=O)[nH]c1=O`, for which the IC50 in [16] was more than 25 mg/L; in test [17], more than 500 mg/L. This compound also had a CC50 in test [22] of more than 500 mg/L.
Regarding `Nc1ncnc2c1ncn2[C@@H]1C=C(CCO)[C@@H](O)[C@H]1O`, the CC50 was more than 400 mg/L in test [1]; more than 400 mg/L in test [2]; more than 400 mg/L in test [3]; 1 mg/L (≈ 3.61 µM) in test [4]; 0.1 mg/L (≈ 0.361 µM) in test [5]; 0.15 mg/L (≈ 0.541 µM) in test [6]. Moreover, the CC50 is 0.5 mg/L (≈ 1.8 µM) in [7]; more than 50 mg/L in test [8]; more than 50 mg/L in test [9]; more than 50 mg/L in test [10]; more than 50 mg/L in test [11]; more than 200 mg/L in test [12]. In addition, the CC50 in test [13] is more than 200 mg/L; in test [14] it was 0.7 mg/L (≈ 2.52 µM); in test [15], more than 400 mg/L; in test [18], 70 mg/L (≈ 252 µM); in test [19], more than 400 mg/L; in test [20], more than 400 mg/L. The CC50 in test [21] is 20 mg/L (≈ 72.1 µM); in [22], more than 500 mg/L; in test [23], 5 mg/L (≈ 18 µM); in [24] it was 2 mg/L (≈ 7.21 µM); in test [25], more than 400 mg/L; in test [26], more than 50 mg/L. The CC50 in test [27] was more than 400 mg/L. In addition, the figures for the IC50 in test [16] and in test [17] were 0.35 mg/L (≈ 1.26 µM) and 1 mg/L (≈ 3.61 µM), respectively.
